A number with no mark means an inactive call. Active and inactive are the calls of the source.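 Rule for the calls, unless noted: active = a full or partial loss of lipid-probe fluorescence in the fish gall bladder, intestine or both, judged by eye; inactive = no fluorescence loss, or compound toxic to the fish.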
experiment: inhibitors of larval lipid processing in zebrafish, primary screen, whole organism, PED6 fluorescence, gall bladder and intestine (AID 686); conditions: Zebrafish larvae PED6 lipid processing, fluorescence scoring; screened at 20 µM (by protocol);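 note: larvae 5 to 7 days old with five fish per well; signal comes from phospholipase A2 cleavage of quenched PED6 carried via bile; overnight exposure to compound and PED6 before scoring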
Outline: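 Doses: 20 µM single dose. Test system: live zebrafish larvae aged 5-7 days, whole organism. Quantity: five larvae per well. Measured by: By-eye fluorescence microscopy. Reagent: ingested quenched lipid PED6 at 100 nM. Read-out: visual per-well fluorescence inhibition score. Times: overnight exposure of larvae to compound plus PED6.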

Q: With Cc1cc(NC(CC(C)C)C(=O)O)nc(Cc2ccccc2)n1 (stereo not given) as the compound, how does the outcome read?
A: inactive

Q: Which outcome does the source give for CSc1nc2[nH]c3c(c2c2nnnn12)CCCC3 here?
A: inactive

Q: With CCOc1ccc(N2C(=O)CC(N)C2=O)cc1 (stereo not given) as the compound, how does the outcome read?
A: inactive

Q: Which outcome does the source give for Cc1nn2cnc3sc4c(c3c2nc1=O)CCCC4 here?
A: inactive

Q: With Nc1c(C(=O)NCc2ccco2)sc2nc(N3CCOCC3)c3c(c12)CCCC3 as the compound, how does the outcome read?
A: inactive

Q: For CC(NC(=O)Nc1ccc(O)cc1)(C(F)(F)F)C(F)(F)F, which outcome is on record?
A: inactive

Q: With Cc1cccc(-c2nnc3n2N=C(c2ccccc2)CS3)c1 as the compound, how does the outcome read?
A: inactive

Q: For N#Cc1nc(COc2ccccc2)oc1N1CCCC1, which outcome is on record?
A: inactive

Q: With COCCn1c(SCc2c(F)cccc2Cl)nc2c1c(=O)[nH]c(=O)n2C as the compound, how does the outcome read?
A: inactive

Q: With Cn1c(=O)[nH]c(=O)c2c1nc(Br)n2CCSc1nnnn1-c1ccccc1 as the compound, how does the outcome read?
A: inactive

Q: Which outcome does the source give for Cn1c(N)c(C#N)c(C#N)c1-c1ccccc1 here?
A: inactive

Q: For CCOC(=O)CC(=O)CSc1nnc2sc3ccccc3n12, which outcome is on record?
A: inactive

Q: For CCc1nc(NC2CCCCC2)c(C#N)c2c1COC(C)(C)C2, which outcome is on record?
A: inactive; toxic

Q: With CCc1nc(N2CCOCC2)c(C#N)c2c1CCCC2 as the compound, how does the outcome read?
A: inactive

Q: Which outcome does the source give for COC(=O)c1ccc(C2/C(=C(\O)c3ccc4c(c3)OCCO4)C(=O)C(=O)N2CCCN(C)C)cc1 (stereo not given) here?
A: inactive

Q: For C=CCOc1ccc(/C(O)=C2/C(=O)C(=O)N(CCCN3CCOCC3)C2c2ccccc2)cc1 (stereo not given), which outcome is on record?
A: inactive

Q: With Cc1cc(=O)oc2ccc(OCC(=O)N3CCc4ccccc43)cc12 as the compound, how does the outcome read?
A: inactive

Q: Which outcome does the source give for Cc1ccc(NC(=O)Cn2nc(C)c3ccccc3c2=O)cc1 here?
A: inactive

Q: With O=C(c1ccccc1)n1c(=S)nc2ccccn21 as the compound, how does the outcome read?
A: inactive

Q: Which outcome does the source give for CCC(C)Nc1nc(OC)nc(N(C)C#N)n1 (stereo not given) here?
A: inactive

Q: For Cc1[nH]nc(-c2ccc(O)cc2O)c1Oc1ccccc1, which outcome is on record?
A: inactive

Q: For O=C(NCCC1=CCCCC1)c1ccc(=O)oc1, which outcome is on record?
A: inactive

Q: Which outcome does the source give for c1ccc(-n2ncc3c(N4CCCC4)ncnc32)cc1 here?
A: inactive

Q: For Cc1cc2c(c(=O)o1)C(CC(C)C)C(C#N)=C(N)O2 (stereo not given), which outcome is on record?
A: inactive

Q: For O=c1cc(-c2ccco2)nc(-c2cccs2)o1, which outcome is on record?
A: inactive

Q: With O=C(Nc1nnc(SCc2ccccc2F)s1)c1ccco1 as the compound, how does the outcome read?
A: inactive

Q: With CCN(CC)CCCN1C(=O)C(=O)/C(=C(/O)c2ccc(OC)cc2)C1c1ccco1 (stereo not given) as the compound, how does the outcome read?
A: inactive

Q: For Cn1c(=O)[nH]c2cc(Cl)cnc21, which outcome is on record?
A: inactive

Q: Which outcome does the source give for C[N+]1(CCNC(=O)/C=N/O)CCCCC1 here?
A: inactive

Q: Which outcome does the source give for COC(=O)c1ccc(C2/C(=C(\O)c3cccc(OC)c3)C(=O)C(=O)N2CCCN(C)C)cc1 (stereo not given) here?
A: inactive

Q: Which outcome does the source give for Cc1cc(=O)oc(C)c1C(=O)n1nc(C)c2c1C[C@@H]1[C@H]2C1(C)C here?
A: inactive

Q: For CCN(CC)CCNc1ncnc2c1[nH]c1ccc(OC)cc12, which outcome is on record?
A: inactive

Q: With Cn1c(=O)c2c(nc(Br)n2CCSc2nc3ccccc3o2)n(C)c1=O as the compound, how does the outcome read?
A: inactive

Q: Which outcome does the source give for CCc1ccc(-c2cn3nc(C)c(C)nc3n2)cc1 here?
A: inactive

Q: With CCOC(=O)CSc1nc(N)c(C(=O)Nc2ccc(N(C)C)cc2)s1 as the compound, how does the outcome read?
A: active; weak signal in gallbladder and intestine

Q: With CCN(CC)Cc1cc(C(C)=O)ccc1OCC(C)C as the compound, how does the outcome read?
A: inactive

Q: Which outcome does the source give for Cn1c(NCc2ccccc2)nc2c1c(=O)n(Cc1ccc(Br)cc1)c(=O)n2C here?
A: inactive

Q: With CC12CCC(=O)N1c1c(sc3nc(N4CCOCC4)c4c(c13)CCCC4)C(=O)N2 (stereo not given) as the compound, how does the outcome read?
A: inactive

Q: With CCOc1ccc(-c2nc(C#N)c(N3CCN(CC)CC3)o2)cc1 as the compound, how does the outcome read?
A: inactive

Q: For NC(=O)CSc1nnc2n(-c3ccccc3)c(=O)c3c4c(sc3n12)CCCCC4, which outcome is on record?
A: inactive

experiment: loss of swimming-algae plug formation – whole organism, Chlamydomonas reinhardtii, WT vs cilia-less mutant, absorbance, 96-well, primary screen (AID 463189;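 active = inhibition at or above 50% relative to wild type and mutant plate controls; inactive = inhibition below 50%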;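 note: 0% = wild type cc124 cells in DMSO and 100% = ciliumless bld1 mutant cells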); conditions: Chlamydomonas reinhardtii gravitaxis, OD600 absorbance, 2 days; at 10 µM; active compounds read high

Q: Which inhibition does the source give for Cc1cc(NC(CC(C)C)C(=O)O)nc(Cc2ccccc2)n1 (stereo not given) here?
A: 0.592%

Q: Which inhibition does the source give for CSc1nc2[nH]c3c(c2c2nnnn12)CCCC3 here?
A: 79.4% (active)

Q: Which inhibition does the source give for CCOc1ccc(N2C(=O)CC(N)C2=O)cc1 (stereo not given) here?
A: 19.4%

Q: With Cc1nn2cnc3sc4c(c3c2nc1=O)CCCC4 as the compound, how does the inhibition read?
A: 19.9%

Q: For Nc1c(C(=O)NCc2ccco2)sc2nc(N3CCOCC3)c3c(c12)CCCC3, which inhibition is on record?
A: 7.67%

Q: Which inhibition does the source give for CC(NC(=O)Nc1ccc(O)cc1)(C(F)(F)F)C(F)(F)F here?
A: 0.534%

Q: For Cc1cccc(-c2nnc3n2N=C(c2ccccc2)CS3)c1, which inhibition is on record?
A: 44.7%

Q: With N#Cc1nc(COc2ccccc2)oc1N1CCCC1 as the compound, how does the inhibition read?
A: -0.28%

Q: Which inhibition does the source give for COCCn1c(SCc2c(F)cccc2Cl)nc2c1c(=O)[nH]c(=O)n2C here?
A: 15.2%

Q: For Cn1c(=O)[nH]c(=O)c2c1nc(Br)n2CCSc1nnnn1-c1ccccc1, which inhibition is on record?
A: 27.6%

Q: Which inhibition does the source give for Cn1c(N)c(C#N)c(C#N)c1-c1ccccc1 here?
A: 31.5%

Q: For CCOC(=O)CC(=O)CSc1nnc2sc3ccccc3n12, which inhibition is on record?
A: 6.97%

Q: With CCc1nc(NC2CCCCC2)c(C#N)c2c1COC(C)(C)C2 as the compound, how does the inhibition read?
A: -1.73%

Q: For CCc1nc(N2CCOCC2)c(C#N)c2c1CCCC2, which inhibition is on record?
A: 29.5%

Q: With COC(=O)c1ccc(C2/C(=C(\O)c3ccc4c(c3)OCCO4)C(=O)C(=O)N2CCCN(C)C)cc1 (stereo not given) as the compound, how does the inhibition read?
A: 25%

Q: With C=CCOc1ccc(/C(O)=C2/C(=O)C(=O)N(CCCN3CCOCC3)C2c2ccccc2)cc1 (stereo not given) as the compound, how does the inhibition read?
A: 3.35%

Q: With Cc1cc(=O)oc2ccc(OCC(=O)N3CCc4ccccc43)cc12 as the compound, how does the inhibition read?
A: 1.65%

Q: For Cc1ccc(NC(=O)Cn2nc(C)c3ccccc3c2=O)cc1, which inhibition is on record?
A: -6.33%

Q: For O=C(c1ccccc1)n1c(=S)nc2ccccn21, which inhibition is on record?
A: 3.62%

Q: With CCC(C)Nc1nc(OC)nc(N(C)C#N)n1 (stereo not given) as the compound, how does the inhibition read?
A: 3.27%

Q: For Cc1[nH]nc(-c2ccc(O)cc2O)c1Oc1ccccc1, which inhibition is on record?
A: 9.24%

Q: For O=C(NCCC1=CCCCC1)c1ccc(=O)oc1, which inhibition is on record?
A: 20.7%

Q: For c1ccc(-n2ncc3c(N4CCCC4)ncnc32)cc1, which inhibition is on record?
A: 15.7%

Q: For Cc1cc2c(c(=O)o1)C(CC(C)C)C(C#N)=C(N)O2 (stereo not given), which inhibition is on record?
A: 3.4%

Q: Which inhibition does the source give for O=c1cc(-c2ccco2)nc(-c2cccs2)o1 here?
A: 22.8%

Q: For O=C(Nc1nnc(SCc2ccccc2F)s1)c1ccco1, which inhibition is on record?
A: 39.5%

Q: With CCN(CC)CCCN1C(=O)C(=O)/C(=C(/O)c2ccc(OC)cc2)C1c1ccco1 (stereo not given) as the compound, how does the inhibition read?
A: -7.38%

Q: For Cn1c(=O)[nH]c2cc(Cl)cnc21, which inhibition is on record?
A: 9.47%

Q: With C[N+]1(CCNC(=O)/C=N/O)CCCCC1 as the compound, how does the inhibition read?
A: 13.4%

Q: Which inhibition does the source give for COC(=O)c1ccc(C2/C(=C(\O)c3cccc(OC)c3)C(=O)C(=O)N2CCCN(C)C)cc1 (stereo not given) here?
A: 20.5%

Q: Which inhibition does the source give for Cc1cc(=O)oc(C)c1C(=O)n1nc(C)c2c1C[C@@H]1[C@H]2C1(C)C here?
A: -9.72%

Q: For CCN(CC)CCNc1ncnc2c1[nH]c1ccc(OC)cc12, which inhibition is on record?
A: 6%

Q: For Cn1c(=O)c2c(nc(Br)n2CCSc2nc3ccccc3o2)n(C)c1=O, which inhibition is on record?
A: 45.2%

Q: For CCc1ccc(-c2cn3nc(C)c(C)nc3n2)cc1, which inhibition is on record?
A: 23.7%

Q: With CCOC(=O)CSc1nc(N)c(C(=O)Nc2ccc(N(C)C)cc2)s1 as the compound, how does the inhibition read?
A: -7.12%

Q: With CCN(CC)Cc1cc(C(C)=O)ccc1OCC(C)C as the compound, how does the inhibition read?
A: 29.4%

Q: With Cn1c(NCc2ccccc2)nc2c1c(=O)n(Cc1ccc(Br)cc1)c(=O)n2C as the compound, how does the inhibition read?
A: 36.1%

Q: With CC12CCC(=O)N1c1c(sc3nc(N4CCOCC4)c4c(c13)CCCC4)C(=O)N2 (stereo not given) as the compound, how does the inhibition read?
A: 26.7%

Q: With CCOc1ccc(-c2nc(C#N)c(N3CCN(CC)CC3)o2)cc1 as the compound, how does the inhibition read?
A: 5.29%

Q: For NC(=O)CSc1nnc2n(-c3ccccc3)c(=O)c3c4c(sc3n12)CCCCC4, which inhibition is on record?
A: 7.56%
